One experiment concerns Salmonella typhimurium. Nature of the experiment: Antibacterial activity against Salmonella Typhimurium ATCC 1639 after 18 hrs by agar dilution method. In kind it is functional, Salmonella enterica subsp. enterica serovar Typhimurium. The note with it: Salmonella enterica, ATCC 1639, 18 h. The method in brief:
(§1)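 Agar dilution on Mueller Hinton agar; inoculum about 10^6 CFU/mL applied to plates with twofold serial dilutions of compound in distilled water, 0.01 to 100 μg/mL; 37 °C, 18 h. DMSO-supplemented medium at matching dilution run as solvent control. MIC = lowest concentration giving no visible growth on the plate.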

For another experiment, the system named is Pseudomonas aeruginosa. Nature of the experiment: Antibacterial activity against Pseudomonas aeruginosa ATCC 9027 after 18 hrs by agar dilution method. The conditions noted are these: ATCC 9027, 18 h.
For the next experiment, the system named is Escherichia coli. Nature of the experiment: Antibacterial activity against Escherichia coli ATCC 8739 after 18 hrs by agar dilution method. The note with it: ATCC 8739, 18 h. It counts as functional. The method, boiled down:
as §1

In experiment [1] the test system is Staphylococcus aureus. In words: Antibacterial activity against Staphylococcus aureus ATCC 29737 after 18 hrs by agar dilution method. It counts as functional. The conditions noted are these: ATCC 29737, 18 h. The method, boiled down: as §1
For experiment [2], the system named is Staphylococcus epidermidis. In words: Antibacterial activity against Staphylococcus epidermidis ATCC 12229 after 18 hrs by agar dilution method. The note with it: ATCC 12229, 18 h. In kind it is functional. The method in brief:
as §1

The nature of experiment [3]: Cytotoxicity against mouse NIH/3T3 cells after 24 hrs by MTT assay. It counts as cell-based. The note with it: NIH3T3, 24 h. The method, boiled down: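 NIH/3T3 normal mouse fibroblasts exposed to compounds for 24 h; viability read by MTT colorimetric assay.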
For experiment [4], the system named is Staphylococcus aureus. In words: Antibacterial activity against methicillin-resistant Staphylococcus aureus isolate 1 after 18 hrs by agar dilution method. In kind it is functional. The conditions noted are these: isolate 1, 18 h. The method in brief:
(§2)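 Agar dilution on Mueller Hinton agar. Inoculum about 10^6 CFU/mL applied to plates holding two-fold serial dilutions of compound in distilled water, 0.01 to 100 μg/mL. Incubated 37 °C for 18 h. DMSO solvent control included. MIC taken as the lowest concentration giving no visible growth on the plate.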

The test system of experiment [5] is Staphylococcus aureus. Nature of the experiment: Antibacterial activity against methicillin-resistant Staphylococcus aureus isolate 2 after 18 hrs by agar dilution method. In kind it is functional. The note with it: isolate 2, 18 h. The method, boiled down:
as §2

Converted amounts (≈) assume the structure as drawn.

`O=c1ccsn1-c1cccc(F)c1`: the MIC was found to be 12.5 µg/mL (≈ 64 µM) against Salmonella typhimurium; 12.5 µg/mL (≈ 64 µM) against Pseudomonas aeruginosa; 12.5 µg/mL (≈ 64 µM) with Escherichia coli; 6 µg/mL (≈ 30.7 µM) in the experiment on Staphylococcus aureus [1]; 3.25 µg/mL (≈ 16.6 µM) in experiment [2].
Consider `O=c1ccsn1-c1ccc(Cl)cc1`, for which the MIC with Salmonella typhimurium came out at 10 µg/mL (≈ 47.2 µM); in the experiment with Pseudomonas aeruginosa, 10 µg/mL (≈ 47.2 µM); with Escherichia coli, 10 µg/mL (≈ 47.2 µM); against Staphylococcus aureus [1], 3 µg/mL (≈ 14.2 µM); in experiment [2] it was 1.5 µg/mL (≈ 7.09 µM).
Take `O=c1cc(Cl)sn1-c1ccc(Cl)cc1`: the MIC against Salmonella typhimurium turned out to be 0.3 µg/mL (≈ 1.22 µM); in the experiment on Pseudomonas aeruginosa it was 0.6 µg/mL (≈ 2.44 µM); against Escherichia coli it was 0.3 µg/mL (≈ 1.22 µM); against Staphylococcus aureus [1], 0.1 µg/mL (≈ 0.406 µM); in experiment [2] it was 0.1 µg/mL (≈ 0.406 µM).
In the case of `O=c1cc(Cl)sn1-c1ccc(N2CCOCC2)c(F)c1`, the MIC in the experiment with Salmonella typhimurium came to 25 µg/mL (≈ 79.4 µM); with Pseudomonas aeruginosa it was 12.5 µg/mL (≈ 39.7 µM); in the experiment with Escherichia coli it was 25 µg/mL (≈ 79.4 µM); against Staphylococcus aureus [1], 10 µg/mL (≈ 31.8 µM); in experiment [2], 10 µg/mL (≈ 31.8 µM).
`CC(=O)c1ccc(N2CC(Cn3sccc3=O)OC2=O)cc1` (stereo not drawn): the MIC with Salmonella typhimurium came to 50 µg/mL (≈ 157 µM); in the experiment with Pseudomonas aeruginosa, 100 µg/mL (≈ 314 µM); in the experiment with Escherichia coli, 50 µg/mL (≈ 157 µM); against Staphylococcus aureus [1] it was 12.5 µg/mL (≈ 39.3 µM); in experiment [2] it was 25 µg/mL (≈ 78.5 µM).
On to `O=C1OC(Cn2sccc2=O)CN1c1cccc(Cl)c1` (stereo not drawn), for which the minimal inhibitory concentration (MIC) (in the experiment with Salmonella typhimurium; in the experiment on Pseudomonas aeruginosa; against Escherichia coli; with Staphylococcus aureus [1]; in experiment [2]) was 12.5 µg/mL (≈ 40.2 µM) throughout.
Consider `O=c1cc(Cl)sn1-c1ccccc1`, for which the MIC stood at 0.3 µg/mL (≈ 1.42 µM) against Salmonella typhimurium; 1.25 µg/mL (≈ 5.91 µM) with Pseudomonas aeruginosa; 0.6 µg/mL (≈ 2.83 µM) in the experiment with Escherichia coli; 50 µg/mL (≈ 236 µM) against Staphylococcus aureus [1]; 0.3 µg/mL (≈ 1.42 µM) in experiment [2].
Consider `O=C1OC(Cn2sccc2=O)CN1c1ccc(C(F)(F)F)cc1` (stereo not drawn), for which the MIC was 100 µg/mL (≈ 290 µM) against Salmonella typhimurium; 100 µg/mL (≈ 290 µM) with Pseudomonas aeruginosa; 100 µg/mL (≈ 290 µM) against Escherichia coli; 50 µg/mL (≈ 145 µM) with Staphylococcus aureus [1]; 100 µg/mL (≈ 290 µM) in experiment [2].
For `O=C1OC(Cn2sccc2=O)CN1Cc1ccccc1` (stereo not drawn), in experiment [3], the concentration for half-maximal inhibition (IC50) worked out at 273 µg/mL (≈ 940 µM). For the same molecule, the MIC in the experiment on Salmonella typhimurium came to 12.5 µg/mL (≈ 43.1 µM); with Staphylococcus aureus [4] it was 8 µg/mL (≈ 27.6 µM); against Pseudomonas aeruginosa, 12.5 µg/mL (≈ 43.1 µM); against Escherichia coli, 12.5 µg/mL (≈ 43.1 µM); against Staphylococcus aureus [1], 0.5 µg/mL (≈ 1.72 µM); against Staphylococcus aureus [5], 12.5 µg/mL (≈ 43.1 µM). The same molecule yielded an MIC in experiment [2] of 0.5 µg/mL (≈ 1.72 µM).
`O=c1ccsn1-c1ccc(F)cc1`: the MIC against Salmonella typhimurium was found to be 12.5 µg/mL (≈ 64 µM); in the experiment on Pseudomonas aeruginosa it was 12.5 µg/mL (≈ 64 µM); against Escherichia coli it was 6 µg/mL (≈ 30.7 µM); in the experiment on Staphylococcus aureus [1] it was 1.5 µg/mL (≈ 7.68 µM); in experiment [2], 3 µg/mL (≈ 15.4 µM).
As to `O=c1cc(Cl)sn1-c1ccc(C(F)(F)F)cc1`, the minimum inhibitory concentration (MIC) in the experiment with Salmonella typhimurium stood at 12.5 µg/mL (≈ 44.7 µM); against Pseudomonas aeruginosa, 0.1 µg/mL (≈ 0.358 µM); against Escherichia coli, 25 µg/mL (≈ 89.4 µM); in the experiment with Staphylococcus aureus [1] it was 5 µg/mL (≈ 17.9 µM); in experiment [2] it was 5 µg/mL (≈ 17.9 µM).
Consider `O=c1ccsn1-c1ccc(N2CCOCC2)c(F)c1`, for which the MIC stood at 25 µg/mL (≈ 89.2 µM) with Salmonella typhimurium; 25 µg/mL (≈ 89.2 µM) against Pseudomonas aeruginosa; 25 µg/mL (≈ 89.2 µM) against Escherichia coli; 12.5 µg/mL (≈ 44.6 µM) in the experiment on Staphylococcus aureus [1]; 10 µg/mL (≈ 35.7 µM) in experiment [2].
With `Cc1ccc(-n2sccc2=O)cc1`, the minimal inhibitory concentration (MIC) is 25 µg/mL (≈ 131 µM) against Salmonella typhimurium; 25 µg/mL (≈ 131 µM) with Pseudomonas aeruginosa; 25 µg/mL (≈ 131 µM) with Escherichia coli; 25 µg/mL (≈ 131 µM) in the experiment with Staphylococcus aureus [1]; 2 µg/mL (≈ 10.5 µM) in experiment [2].
For the molecule `O=C1OC(Cn2sccc2=O)CN1c1cccc(F)c1` (stereo not drawn), the MIC worked out at 100 µg/mL (≈ 340 µM) with Salmonella typhimurium; 100 µg/mL (≈ 340 µM) with Pseudomonas aeruginosa; 100 µg/mL (≈ 340 µM) in the experiment on Escherichia coli; 50 µg/mL (≈ 170 µM) in the experiment on Staphylococcus aureus [1]; 100 µg/mL (≈ 340 µM) in experiment [2].
In the case of `O=c1ccsn1-c1ccccc1`, the MIC was 25 µg/mL (≈ 141 µM) in the experiment on Salmonella typhimurium; 12.5 µg/mL (≈ 70.5 µM) against Pseudomonas aeruginosa; 12.5 µg/mL (≈ 70.5 µM) in the experiment on Escherichia coli; 3.25 µg/mL (≈ 18.3 µM) with Staphylococcus aureus [1]; 3.25 µg/mL (≈ 18.3 µM) in experiment [2].
For the molecule `O=C(O)c1cn(C2CC2)c2cc(N3CCNCC3)c(F)cc2c1=O` [CIPROFLOXACIN], the MIC against Salmonella typhimurium is 0.01 µg/mL (≈ 0.0302 µM); in the experiment with Pseudomonas aeruginosa, 0.01 µg/mL (≈ 0.0302 µM); in the experiment on Staphylococcus aureus [1], 0.5 µg/mL (≈ 1.51 µM); in experiment [2], 1 µg/mL (≈ 3.02 µM).
Take `CC(=O)NC[C@H]1CN(c2ccc(N3CCOCC3)c(F)c2)C(=O)O1` [LINEZOLID]: it took 465 µg/mL (≈ 1380 µM) to reach half-maximal inhibition in experiment [3] (IC50). Further, the MIC is above 100 µg/mL with Salmonella typhimurium; 2 µg/mL (≈ 5.93 µM) with Staphylococcus aureus [4]; above 100 µg/mL against Pseudomonas aeruginosa; above 100 µg/mL with Escherichia coli; 0.03 µg/mL (≈ 0.0889 µM) in experiment [2].
For the molecule `CN[C@H](CC(C)C)C(=O)N[C@H]1C(=O)N[C@@H](CC(N)=O)C(=O)N[C@H]2C(=O)N[C@H]3C(=O)N[C@H](C(=O)N[C@H](C(=O)O)c4cc(O)cc(O)c4-c4cc3ccc4O)[C@H](O)c3ccc(c(Cl)c3)Oc3cc2cc(c3O[C@@H]2O[C@H](CO)[C@@H](O)[C@H](O)[C@H]2O[C@H]2C[C@](C)(N)[C@H](O)[C@H](C)O2)Oc2ccc(cc2Cl)[C@H]1O` [VANCOMYCIN], the MIC in the experiment with Salmonella typhimurium is above 100 µg/mL; against Pseudomonas aeruginosa, above 100 µg/mL; against Escherichia coli, above 100 µg/mL; against Staphylococcus aureus [1], 0.75 µg/mL (≈ 0.518 µM); in experiment [2], 0.75 µg/mL (≈ 0.518 µM).

The record behind these values is ChEMBL document CHEMBL1154609, “Synthesis and antibacterial activity of isothiazolyl oxazolidinones and analogous 3(2H)-isothiazolones” (Eur J Med Chem, 2010).
